From ChEMBL document CHEMBL1123065, “Sleep-inducing N-alkyl-5-[m-(trifluoromethyl)phenyl]-5-hydroxy-2-pyrrolidinones and N-alkyl-3-(trifluoromethyl)cinnamamides” (J Med Chem, 1985)
Calls of active or inactive are those of the source. No cut-off for these calls is given here.

Assays:
Mus musculus [1] = test: Ability to produce neurological deficit in the rotarod test (10 mice were used per dose, ip); assay type: functional
How it was run: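 Rotarod method of ref 10, intraperitoneal dosing, 10 mice per dose; neurological deficit scored and ND50 (mg/kg ip) derived.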

Mus musculus [2] = test: Effective dose against Mice ataxia, ip administration; assay type: functional
How it was run: (§1)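 Mouse behaviour after ip dosing assessed by a modification of the method of ref 7; ataxia, docility and loss of righting reflex scored, 10 mice per dose, ED50 in mg/kg ip.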

Mus musculus [3] = test: Anticonvulsant activity against N-sulfamoylhexahydrozepine (10 mice were used per dose, ip); assay type: functional
How it was run: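 Mice given compound ip, 10 per dose, then challenged with N-sulfamoylhexahydroazepine by methods of ref 9; ED50 (mg/kg ip) for protection determined.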

Mus musculus [4] = test: Ability to reinduce anesthesia (70 mg/kg, iv) following recovery of loss of righting reflex obtained with hexobarbital.; assay type: functional
Mus musculus [5] = test: Effective dose against loss of righting reflex in mice (10 mice per dose, ip); assay type: functional; how it was run: as §1
[6] = Lethal dose was obtained by 2-h post administration (ip), using four male Royal Hart Wistar rats; assay type: toxicity, organism-based; conditions: rat, in vivo
How it was run: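 Male Royal Hart Wistar rats, 136-160 g, housed in pairs in wire cages, given compound ip; deaths read 2 h after dosing, four rats per compound; LD50 estimated by probit analysis.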

Mus musculus [7] = test: Effective dose against Mice docility, ip administration; assay type: functional; how it was run: as §1
Monkey = test: Ratio of the oral dose of the test compound relative to that of methaqualone (15 mg/kg, po) to induce sleep in Cebus monkey; assay type: functional
How it was run: (§2)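 Cebus monkeys restrained in chairs within sound-attenuated cubicles; dosing per os at 5:00 p.m., five channels recorded, EEG over 13.5 h, Monday–Thursday, visually scored. Each animal its own control versus last 15 control nights (intragastric carboxymethylcellulose placebo). Value is oral dose of test substance relative to methaqualone 15 mg/kg po inducing sleep in the same monkey; NA = no sleep at any dose.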

[8] = Ratio of the oral dose of the test compound relative to that of methaqualone (15 mg/kg, po) to induce sleep in Cebus monkey;NA is Not Active.; assay type: functional, organism-based; how it was run: as §2
Mus musculus [9] = test: Effective dose against loss of righting reflex in mice;10 mice per dose(ip); assay type: functional; how it was run: as §1

| Structure (SMILES) | ND50 (Mus musculus [1]) [mg/kg] | ED50 (Mus musculus [2]) [mg/kg] | ED50 (Mus musculus [3]) [mg/kg] | RD50 (Mus musculus [4]) [mg/kg] | ED50 (Mus musculus [5]) [mg/kg] | LD50 at 2 h [6] [mg/kg] | ED50 (Mus musculus [7]) [mg/kg] | Sleep ratio (Monkey) | Ratio [8] | ND50 (Mus musculus [9]) [mg/kg] |
| --- | --- | --- | --- | --- | --- | --- | --- | --- | --- | --- |
| O=C(CCC(=O)c1cccc(C(F)(F)F)c1)NC1CCCCC1 | >200 | > 200 | > 200 | >200 | > 200 | > 400 | > 200 | – | – | – |
| CCCN1C(=O)CCC1(O)c1cccc(C(F)(F)F)c1 (stereo not drawn) | >200 | > 200 | 150 | 131.9 | 200 | > 400 | > 200 | – | – | – |
| CNC(=O)/C(C)=C/c1cccc(C(F)(F)F)c1 | >75 | 75 | 68.8 | 24.7 | > 100 | 300 | 75 | 0.3 | – | – |
| O=C(/C=C/c1cccc(C(F)(F)F)c1)NCCO | 115.8 | 117 | 100 | 66.7 | 186 | 400 | 78.6 | – | – | – |
| Cc1ccccc1-n1c(C)nc2ccccc2c1=O [METHAQUALONE] | 31.5 | 34.4 | 31.5 | 21.9 | 39.8 | 565 | 35.6 | 1 | – | – |
| O=C1CCC(O)(c2cccc(C(F)(F)F)c2)N1 (stereo not drawn) | >200 | > 200 | > 200 | 150 | > 200 | > 400 | > 200 | 0.1 | – | – |
| CN1CCN(C(=O)/C=C/c2cccc(C(F)(F)F)c2)CC1 | >75 | > 100 | > 75 | >75 | > 100 | 300 | > 100 | – | – | – |
| CN1C(=O)CCC1(O)c1cccc(Cl)c1 (stereo not drawn) | >150 | 186 | > 150 | >150 | > 200 | > 400 | 158 | – | – | – |
| CCC(O)CNC(=O)/C=C/c1cccc(C(F)(F)F)c1 (stereo not drawn) | 57.9 | 90 | 64.4 | 68.8 | 92.9 | 333 | 87.5 | – | inactive | – |
| CN1C(=O)CCC1(O)c1ccccc1 (stereo not drawn) | >200 | > 200 | 138 | 150 | > 200 | 300 | > 200 | – | – | – |
| CCNC(=O)/C=C/c1cccc(C(F)(F)F)c1 | – | 90 | – | >75 | – | 333 | – | – | – | >75 |
| NC(=O)/C=C/c1cccc(C(F)(F)F)c1 | 46.9 | 42.9 | 49.5 | 17.2 | 54.5 | 260 | 37.5 | – | inactive | – |
| CC(C)NC(=O)CCC(=O)c1cccc(C(F)(F)F)c1 | >150 | > 200 | > 150 | 126.9 | > 200 | > 400 | > 200 | – | – | – |
